# TAAR1 agonist = human TAAR1 agonists, primary screen, Fluo-8 calcium fluorescence, CHO RD-HGA16 cells; activation, % at 3 µM; vehicle wells 0%, saturating PEA agonist 100%; Trace amine-associated receptor 1 (Homo sapiens), Q96RJ0; 360,000 tested, 0.99% active;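 active means activation above the mean activation of all test compounds in the run plus 3 SD, cut at about 38% in these data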
#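 Test system: RD-HGA16 (CHO) cells co-expressing Gα16 and hTAAR1 / Benchmarks: DMSO vehicle as 0%, PEA at EC100 as 100% / Repeats: no replicates (n 1) / Measure: % activation from peak over basal fluorescence ratio, DMSO-to-PEA scaled / Timing: 17-24 h plating, Fluo-8 75 min 37 °C, 30 min RT / Technique: kinetic Fluo-8 calcium fluorescence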
# TAAR1 antag = human TAAR1 antagonists, primary screen, Fluo-8 calcium fluorescence, CHO RD-HGA16 cells; inhibition, % at 3 µM; 360,000 tested, 1.5% active; antagonist;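 active means inhibition above a per-plate cutoff, the mean inhibition of test compounds on that plate plus 3 SD, cut at about 49% in these data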;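 further: 0% = DMSO plus EC80 beta-PEA response and 100% = DMSO alone without agonist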
#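 Test system – hTAAR1-expressing CHO RD-HGA16 cells, Gα16-coupled · Also added – β-PEA at EC80 concentration, post-compound challenge · Compound – 3 µM, single point · Incubation – dye loading 75 min at 37 °C, then 30 min room temperature · Measured by – Fluo-8 intracellular calcium dye fluorescence, real-time kinetic reads · Benchmarks – vehicle and agonist controls · Replicates – singlicate, one well per test compound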
# GPR7 antag = GPR7 receptor antagonists, primary screen, cell-based, fluorescence, single concentration | Neuropeptides B/W receptor type 1 (Homo sapiens), P48145 | GPR7-expressing cells, fluorescence antagonist assay | inhibition, % at 4.4 µM | 290,000 tested, 1.1% active; in the data active means inhibition above about 16%, passing the limit was not always enough;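 further: cells stimulated with the agonist NPW; 0% = agonist with vehicle and 100% = vehicle without agonist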
# Target sequence (P48145 whole entry, looked up): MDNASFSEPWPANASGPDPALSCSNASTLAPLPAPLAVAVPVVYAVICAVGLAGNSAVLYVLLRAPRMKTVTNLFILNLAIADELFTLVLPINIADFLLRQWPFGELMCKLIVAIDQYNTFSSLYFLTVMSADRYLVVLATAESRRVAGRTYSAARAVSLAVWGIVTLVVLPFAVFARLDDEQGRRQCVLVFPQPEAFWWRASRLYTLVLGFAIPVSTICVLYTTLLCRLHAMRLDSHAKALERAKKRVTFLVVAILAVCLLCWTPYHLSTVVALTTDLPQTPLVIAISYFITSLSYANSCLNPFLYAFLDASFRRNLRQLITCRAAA
# OX1R antag-1 = OX1R (HCRTR1) antagonists, primary screen, fluorescence, CHO/OX1R cells, Fluo-8 calcium, orexin A; Fluo-8 calcium fluorescence; inhibition, % at 5 µM; 330,000 tested, 0.43% active;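 active means inhibition above its plate's threshold, mean inhibition of all tested compounds on the plate plus 3 SD, cut at about 37% in these data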;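 further: 0% = orexin A challenge wells and 100% = SB-334867-A antagonist wells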
# OX1R antag-2 = antagonists of human orexin 1 receptor (OX1R); Orexin/Hypocretin receptor type 1 (Homo sapiens), O43613; inhibition, % at 6.6 µM; 330,000 tested, 1.8% active; AID 485270, 2010; OX1R-expressing cells, FRET antagonist read-out; in the data active means inhibition mostly above about 38%, no sharp cut-off; inactive means mostly below about 40%;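 further: 0% = agonist challenge alone and 100% = reference antagonist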
# CHO parental Ca = ATP-evoked calcium signal inhibitors, parental CHO, primary screen, counter-screen for OX1R antagonist project, cell-based, fluorescence, Fluo-8 calcium dye | parental CHO-K1, ATP-induced calcium, Fluo-8 fluorescence | inhibition, % at 5.6 µM | 330,000 tested, 0.63% active | AID 463079, 2010;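 active means inhibition above that plate's mean sample inhibition plus 3 SD, cut at about 26% in these data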;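 further: 0% = ATP-challenged DMSO wells and 100% = DMSO wells without ATP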
#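 Assay system: untransfected parental CHO cell line. Also added: ATP agonist challenge. Dosing: one dose, 5.6 µM nominal. Measured by: Fluo-8 fluorescence. Read-out: % inhibition. Benchmarks: ATP wells versus no-ATP DMSO wells. Repeats: no replicates.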
# TAAR1 ag confirm = human TAAR1 agonists, retest of hits, confirmation, Fluo-8 calcium fluorescence, CHO RD-HGA16 cells | shares compounds with TAAR1 agonist | scaled: DMSO 0%, maximal phenethylamine 100% | activation, % at 3 µM | 2,400 tested, 82% active | AID 651783, 2012;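 active means activation above a cutoff set at the run's mean compound activation plus 3 SD, cut at about 39% in these data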
# Ga16 nonsel ag = nonselective calcium mobilization agonists, CHO-Ga16 cells, counter-screen for hTAAR1 agonist project, cell-based, fluorescence, CHO-Ga16 parental line. Fluo-8 calcium fluorescence; normalized to maximal ATP response, DMSO zero. activation, % at 3 µM. AID 651787, 2012. shares compounds with TAAR1 agonist. 2,400 tested, 50% active;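 active means activation above the run cutoff, the mean activation over all tested wells plus 3 SD, cut at about 12% in these data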;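 further: 0% = DMSO wells and 100% = maximal ATP response on the peak over basal ratio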
# TAAR1 desens = TAAR1 desensitization by agonist hits, confirmation, counter-screen for TAAR1 agonist project, cell-based, fluorescence, tachyphylaxis. shares compounds with TAAR1 agonist. CHO RD-HGA16 hTAAR1, Fluo-8 calcium, beta-PEA response inhibition. inhibition, % at 3 µM. 2,400 tested, 46% active. AID 651951, 2012;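 active means inhibition above the run cutoff, the mean inhibition of all test compounds plus 3 SD, cut at about 49% in these data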;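 further: beta-PEA stimulus applied at its EC80; loss of beta-PEA calcium signal after compound pretreatment read as receptor desensitization; 0% = DMSO with beta-PEA at EC80 and 100% = DMSO alone without agonist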
# Ga16 nonsel ant = inhibition of ATP-evoked calcium response in CHO-Ga16 cells, counter-screen for TAAR1 agonist project, cell-based, fluorescence; shares compounds with TAAR1 agonist; CHO-Ga16 ATP-induced calcium, Fluo-8 fluorescence; inhibition, % at 3 µM; 2,400 tested, 39% active; AID 651952, 2012;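 active means inhibition above the plate's mean compound inhibition plus 3 SD, computed per plate, cut at about 22% in these data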;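 further: 0% = EC80 ATP with DMSO and 100% = DMSO wells without ATP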
# * = called active by the depositor; x = not tested or not shown. Compounds with a hit are over-represented: about 4.5% of the library has one in this group of screens.
SMILES,TAAR1 agonist,TAAR1 antag,GPR7 antag,OX1R antag-1,OX1R antag-2,CHO parental Ca,TAAR1 ag confirm,Ga16 nonsel ag,TAAR1 desens,Ga16 nonsel ant
O=C(Nc1ncc(S(=O)(=O)c2ccc([N+](=O)[O-])cc2)s1)c1ccccc1F,101*,59*,-2,54*,31,39*,110*,61*,84*,51*
Cc1ccccc1OCC(=O)N1CCc2ccccc2C1,42*,19,8,-17,9,-11,88*,2,31,-3
CN1CCn2cnc(C(=O)NCCCCCNC(=O)OC(C)(C)C)c2C1=O,5,-5,x,x,x,x,x,x,x,x
COc1cc(-c2coc3c(C(=O)NC4CCCCC4)cccc23)ccc1O,0,19,x,x,x,x,x,x,x,x
CC(C)NC(=S)NC(=O)c1ccc(-c2ccccc2)cc1,49*,-4,-12,-26,8,-19,26,11,14,16
CC(=O)c1c(C)[nH]c(C(=O)OCc2nnc(-c3ccc([N+](=O)[O-])cc3)o2)c1C,48*,20,x,10,15,11,5,7,18,14
CCN(CC)Cc1cc(NC2=NS(=O)(=O)c3ccccc32)ccc1OC(=O)c1ccccc1,1,-7,6,-6,11,12,x,x,x,x
CCOC(=O)Cc1nnc(NC(=O)Nc2ccccc2)s1,45*,26,-5,-22,17,-15,67*,4,42,4
CCOC(=O)c1c(CSC(=N)N)n(-c2ccc(C)cc2)c2cc(Br)c(OC(C)=O)cc12,63*,15,1,4,6,4,92*,59*,66*,52*
N#C/C(=C\c1cccn1S(=O)(=O)c1cccc(C#N)c1)S(=O)(=O)c1ccc(F)cc1,6,-16,x,x,x,x,x,x,x,x
COC(=O)C1=C(C)N(Cc2cccc(C(F)(F)F)c2)C(=NCC2CC2)NC1c1ccc(F)cc1 (stereo not drawn),96*,101*,x,x,x,x,101*,72*,94*,81*
CC1Sc2ccc(S(=O)(=O)NCCc3ccccc3)cc2NC1=O (stereo not drawn),69*,3,0,-26,33,-24,66*,5,42,12
O=c1c2ccccc2nc2c3ccccc3c(NCc3cccnc3)nn12,4,-15,-8,-16,56,-19,x,x,x,x
C#C[C@]1(O)CCC2C3CCC4=Cc5oncc5CC4(C)C3CCC21C (stereo partly drawn),62*,76*,x,-17,26,15,60*,43*,54*,36*
Cc1cc(C)nc(-n2nc(C)c(Br)c2Nc2ccc(Br)cc2)n1,10,-10,2,-39,11,-24,x,x,x,x
COc1ccccc1C(=O)NCC(=O)OCC(=O)Nc1cccc(S(=O)(=O)N(C)C)c1,2,21,-13,-33,5,-24,x,x,x,x
